Activity calls are given as the source filed them. The calls are words filed in the database; no cut-off is given here.
Assays:
[1] = test system: Oocyte; assay: Induction of amplitude current in Xenopus laevis oocytes assessed as 2 fold increase in AMPA-induced current by voltage clamp method; assay type: functional
Method in brief: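 Xenopus oocytes injected with poly(A+) mRNA from cortex of 15-day-old male Wistar rats, expressed 3 days at 18 °C. Two-electrode voltage clamp at -60 mV; 10 μM (S)-AMPA applied 30 s every 5 min. Compound given at increasing concentrations 45 s before, during and after AMPA; peak current compared with the same oocyte's control. EC2X is the 2-fold increase; n ≥ 3, mean ± SEM.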

[2] = Dissociation constant, pKa of the compound; assay type: physicochemical
[3] = test system: Mus musculus; assay: Toxicity in mouse at 10 to 30 mg/kg, ip by Irwin's test; assay type: organism-based; parameters: dose 10-30 mg/kg, route intraperitoneal; settings: in vivo
[4] = test system: Rattus norvegicus; assay: Increase in memory in po dosed Wistar rat by object recognition test; assay type: functional, organism-based
Method in brief: (§1)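 Male Wistar rats (220-330 g), three sessions: 2 min habituation, acquisition with two identical objects, then 3 min recognition with one object replaced by a novel one. Oral compound or vehicle given 1 h before each session. Discrimination index is novel minus familiar exploration time; n = 9-10 per dose; ANOVA plus Dunnett.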

[5] = test system: Mus musculus; assay: Toxicity in mouse at 30 mg/kg, ip; settings: in vivo
[6] = test system: Liver microsomes; assay: Metabolic stability in rat liver microsomes assessed as metabolite degradation after 30 mins at 37 degC by HPLC; assay type: ADME, Microsome; settings: 0.5 h
Method in brief: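 Phenobarbital-induced rat liver microsomes at 1 mg/mL protein with 200 μM substrate (methanol <1%), 37 °C, NADPH-generating system in pH 7.4 phosphate buffer. Incubated 30 min; T0 samples quenched with organic solvent. Metabolites resolved by RP-HPLC with ESI-MS/MS and identified against synthetic standards.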

[7] = test system: Mus musculus; assay: Toxicity in mouse assessed as hypothermia at 30 mg/kg, po after 1.5 hrs; settings: in vivo
[8] = test system: Rattus norvegicus; assay: Increase in memory in Wistar rat at 0.03 to 1 mg/kg, po treated 60 mins before test session by object recognition test; assay type: functional, organism-based; method in brief: as §1
[9] = test system: Hippocampus; assay: Increase in AMPA-mediated postsynaptic response recorded in rat hippocampus CA1 region assessed as increase in excitatory postsynaptic field potential amplituted at 50 uM; assay type: functional
Method in brief: (§2)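 Rat hippocampal slices, Schaffer collateral stimulation with EPSfPs recorded in CA1; perfusion medium contains 1.2 mM Mg2+. Compound bath-applied for 10 min at successively increasing concentrations, with washout to recovery. Amplitude, area and half-width averaged over five pulses and normalized to five pre-drug responses (100%). Compared with vehicle by two-way ANOVA plus Dunnett.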

[10] = test system: Hippocampus; assay: Increase in AMPA-mediated postsynaptic response recorded in rat hippocampus CA1 region assessed as increase in excitatory postsynaptic field potential half width at 50 uM; assay type: functional; method in brief: as §2
[11] = test system: Rattus norvegicus; assay: Increase in duration of long term potentiation in dentate gyrus of anesthetized Wistar rat hippocampus at 10 mg/kg, ip measured for 3 hrs; assay type: functional, organism-based; parameters: dose 10 mg/kg
Method in brief: (§3)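 Male Wistar rats (300-400 g) anaesthetized with chloral hydrate 400 mg/kg ip; body temperature held at 36.6-37 °C. Perforant path stimulated, dentate gyrus recorded. After a 60 min baseline, compound or vehicle given ip; tetanus 60 min later (four 400 Hz bursts). Recorded for 3 h; EPSfP amplitude normalized to baseline; two-way ANOVA plus Dunnett.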

[12] = test system: Rattus norvegicus; assay: Increase in long term potentiation-evoked EPSfP amplitude in dentate gyrus of anesthetized Wistar rat hippocampus at 3 mg/kg, ip measured for 3 hrs; assay type: functional, organism-based; parameters: dose 3 mg/kg; method in brief: as §3
[13] = test system: Hippocampus; assay: Increase in AMPA-mediated postsynaptic response recorded in rat hippocampus CA1 region assessed as increase in excitatory postsynaptic field potential area at 50 uM; assay type: functional; method in brief: as §2
[14] = test system: Hippocampus; assay: Increase in AMPA-mediated postsynaptic response recorded in rat hippocampus CA1 region assessed as increase in excitatory postsynaptic field potential area; assay type: functional, tissue-based; method in brief: as §2

| SMILES | EC [1] | further results |
| --- | --- | --- |
| O=[N+]([O-])c1ccc2c(c1)S(=O)(=O)NCN2CC(F)(F)F | 55 µM |  |
| O=S1(=O)NCN(CCF)c2ccc(C(F)(F)F)cc21 | >300 µM |  |
| O=[N+]([O-])c1ccc2c(c1)S(=O)(=O)NCN2CCF | 27 µM | pKa [2]: 8.45 |
| CCN1CNS(=O)(=O)c2cc([N+](=O)[O-])ccc21 | 16 µM |  |
| COc1ccc2c(c1)S(=O)(=O)NCN2CCF | 71 µM |  |
| O=S1(=O)NCN(CCO)c2ccc(Cl)cc21 | 54 µM |  |
| O=S1(=O)N=CN(CCF)c2ccc(Cl)cc21 |  | Activity [3]: Non-toxic |
| CCN1CNS(=O)(=O)c2cc(Cl)cnc21 | 28.3 µM |  |
| CCN1CNS(=O)(=O)c2cc(C(F)(F)F)ccc21 | >300 µM |  |
| Cc1ccc2c(c1)S(=O)(=O)NCN2CCF | 47.5 µM |  |
| NS(=O)(=O)c1cc2c(cc1Cl)NC(C1CC3C=CC1C3)NS2(=O)=O (stereo unspecified) [CYCLOTHIAZIDE] | 1.7 µM |  |
| O=S1(=O)NCN(CCF)c2ccc(F)cc21 | 3.6 µM |  |
| O=S1(=O)NCN(CCF)c2ccc(Br)cc21 | 17 µM |  |
| CCN1CNS(=O)(=O)c2cc(C)ccc21 | 25 µM |  |
| O=S1(=O)NCN(CC(F)(F)F)c2ccc(Cl)cc21 | 19 µM | pKa [2]: 9.01; Activity [4]: inactive; Activity [5]: Non-toxic |
| CCN1CNS(=O)(=O)c2cc(Cl)ccc21 |  | Stability [6]: Unstable; pKa [2]: 9.33 |
| O=S1(=O)NCN(CCF)c2ccc(Cl)cc21 | 6.7 µM | Stability [6]: Unstable; Activity [7]: Toxic; Activity [8]: Active; pKa [2]: 9.35; Activity [4]: Active; Activity [9]: 23%; Activity [5]: Non-toxic; Activity [10]: 47%; Activity [11]: Active; Activity [12]: Active; Activity [13]: 66%; Activity [14]: Dose-dependent effect |
| CCN1CNS(=O)(=O)c2cc(I)ccc21 | 95 µM |  |
| O=S1(=O)N=CNc2ccc(Cl)cc21 |  | Activity [3]: Non-toxic |
| CCN1CNS(=O)(=O)c2cc(Br)ccc21 | 29 µM |  |
| CCN1CNS(=O)(=O)c2cc(OC)ccc21 | 68 µM |  |
| O=S1(=O)NCN(CC(F)F)c2ccc(Cl)cc21 | 13.5 µM |  |
| O=S1(=O)N[C@H]2CCCN2c2ccccc21 | 25 µM |  |
| O=S1(=O)NCN(CCF)c2ccc(I)cc21 | 120 µM |  |

— ChEMBL document CHEMBL1156916, “New fluorinated 1,2,4-benzothiadiazine 1,1-dioxides: discovery of an orally active cognitive enhancer acting through potentiation of the 2-amino-3-(3-hydroxy-5-methylisoxazol-4-yl)propionic acid receptors” (J Med Chem, 2010)
